Measured values taken from ChEMBL document CHEMBL1177857, “Functionalized aurones as inducers of NAD(P)H:quinone oxidoreductase 1 that activate AhR/XRE and Nrf2/ARE signaling pathways: synthesis, evaluation and SAR” (Eur J Med Chem, 2010).
Activity calls are given as the source filed them. No cut-off for these calls is given here.

Assays:
[1] = Cytotoxicity against mouse Hepa-1c1c7 cells assessed as cell survival at 5 uM after 48 hrs by MTT assay; type: cell-based; conditions: read-out: Activity
Method in brief: (§1)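 MTT (0.5 mg/ml) added for 3 h at 37 °C, formazan dissolved in DMSO and read at 590 nm. Survival (%) = (A treated − A blank)/(A untreated − A blank) × 100.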

[2] = Induction of NQO1 activity in mouse Hepa-1c1c7 cells at 5 uM after 48 hrs relative to control
CYP1A1 [3] = molecular target: T1, CYP1A1 (Mus musculus, UniProt P30561); experiment: Induction of Ah receptor in mouse Hepa-1c1c7 cells assessed as induction of CYP1A1 activity at 5 uM after 48 hrs by EROD assay relative to control; type: cell-based; conditions: probe ethoxyresorufin (EROD), read-out: FC
T1 sequence (P30561 whole entry): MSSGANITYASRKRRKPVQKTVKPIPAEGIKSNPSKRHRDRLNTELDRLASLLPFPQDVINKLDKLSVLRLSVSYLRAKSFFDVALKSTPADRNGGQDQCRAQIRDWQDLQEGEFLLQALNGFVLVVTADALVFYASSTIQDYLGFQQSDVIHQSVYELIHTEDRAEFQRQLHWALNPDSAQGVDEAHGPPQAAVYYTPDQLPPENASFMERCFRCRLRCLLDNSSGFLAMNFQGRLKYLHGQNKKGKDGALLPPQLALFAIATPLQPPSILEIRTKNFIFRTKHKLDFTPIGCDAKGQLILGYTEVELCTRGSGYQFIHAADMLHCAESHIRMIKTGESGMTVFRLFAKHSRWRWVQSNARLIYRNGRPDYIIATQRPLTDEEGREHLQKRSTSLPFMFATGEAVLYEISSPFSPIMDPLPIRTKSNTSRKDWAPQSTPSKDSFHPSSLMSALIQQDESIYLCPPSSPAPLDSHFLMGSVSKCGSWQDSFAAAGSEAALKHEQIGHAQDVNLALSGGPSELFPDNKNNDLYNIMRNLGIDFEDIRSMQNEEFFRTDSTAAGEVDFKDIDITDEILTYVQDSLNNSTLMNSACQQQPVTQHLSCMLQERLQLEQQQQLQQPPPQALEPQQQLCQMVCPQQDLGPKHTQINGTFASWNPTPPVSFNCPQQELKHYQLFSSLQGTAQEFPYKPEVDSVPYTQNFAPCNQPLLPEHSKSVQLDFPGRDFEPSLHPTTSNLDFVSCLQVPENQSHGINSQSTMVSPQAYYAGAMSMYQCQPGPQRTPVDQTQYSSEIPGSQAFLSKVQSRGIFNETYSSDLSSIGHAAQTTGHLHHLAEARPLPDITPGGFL
Method in brief: (§2)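 Hepa1c1c7 cells at 10⁴/well grown 24 h, then given compound at one fixed concentration for 48 h. After a PBS wash, cells incubated 40 min at 37 °C with 5 µM 7-ethoxyresorufin plus 2 mM salicylamide. Resorufin fluorescence read at ex 530/em 590 nm. Fold induction = (F cells+compound − F blank)/(F control − F blank); mean ± SD, n = 3.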

CYP1A1 [4] = molecular target: T1, CYP1A1; experiment: Induction of Ah receptor in mouse Hepa-1c1c7 cells assessed as induction of CYP1A1 activity at 10 uM after 48 hrs by EROD assay relative to control; type: cell-based; conditions: probe ethoxyresorufin (EROD), read-out: FC; method in brief: as §2
CYP1A1 [5] = molecular target: T1, CYP1A1; experiment: Induction of Ah receptor in mouse Hepa-1c1c7 cells assessed as induction of CYP1A1 activity at 25 uM after 48 hrs by EROD assay relative to control; type: cell-based; conditions: probe ethoxyresorufin (EROD), read-out: FC; method in brief: as §2
[6] = Induction of NQO1 activity in mouse Hepa-1c1c7 cells at 25 uM after 48 hrs relative to control
[7] = molecular target: NAD(P)H dehydrogenase [quinone] 1 (Homo sapiens) (UniProt P15559); experiment: Induction of […] NQO1 activity in mutant mouse BPrc1 cells assessed as concentration require for 2 fold induction after 48 hrs; type: cell-based
Chain of NAD(P)H dehydrogenase [quinone] 1 (Homo sapiens) (P15559 whole entry): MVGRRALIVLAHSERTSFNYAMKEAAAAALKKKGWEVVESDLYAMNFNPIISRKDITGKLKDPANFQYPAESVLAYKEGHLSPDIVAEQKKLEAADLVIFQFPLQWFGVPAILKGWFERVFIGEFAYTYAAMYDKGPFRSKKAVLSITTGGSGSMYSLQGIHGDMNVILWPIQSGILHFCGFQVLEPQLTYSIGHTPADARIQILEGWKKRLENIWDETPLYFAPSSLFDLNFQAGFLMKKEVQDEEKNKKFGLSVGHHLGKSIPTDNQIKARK
Method in brief: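 Mutant Hepa1c1c7 line (Bp^rc1, defective Ah-receptor pathway) seeded at 10⁴ cells/well for 24 h, then exposed to compound for 48 h; final DMSO ≤0.5%. Cells lysed with 0.8% digitonin/2 mM EDTA. NQO1 read by menadione-driven MTT reduction (NADP, glucose-6-phosphate regenerating system, FAD, pH 7.4), stopped after 5 min with dicoumarol, A590. Activity taken relative to blank and control wells; CD = concentration doubling basal activity; mean ± SD of 3 determinations.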

Hepa-1c1c7 [8] = experiment: Induction of human NQO1 gene expression in mouse Hepa-1c1c7 cells co-transfected with pGL3-ARE at 10 to 25 uM after 24 hrs by luciferase reporter gene assay; type: functional, cell-based
Method in brief: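 Hepa1c1c7 cells at about 50% confluency co-transfected with pGL3-ARE firefly luciferase (human NQO1 ARE) and pRL-CMV Renilla as transfection control. After 24 h, cells exposed to compound (10 or 25 µM). Dual luciferase read-out expressed as fold over control; mean ± SD of 3 independent transfections, t-test.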

Hepa-1c1c7 [9] = experiment: Induction of TrxR activity in mouse Hepa-1c1c7 cells at 10 uM after 24 hrs; type: cell-based
Method in brief: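 Hepa1c1c7 cells treated with compound at 10 µM for 24 h. Digitonin/EDTA lysate (25 µg) incubated 20 min at 37 °C with 85 mM HEPES pH 7.6, 0.3 mM insulin, 660 µM NADPH, 2.5 mM EDTA and 5 µM human thioredoxin. Reaction quenched with DTNB in guanidine; A412 read, minus no-thioredoxin background. Fold versus control, mean ± SEM, n = 3.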

[10] = Cytotoxicity against mouse Hepa-1c1c7 cells assessed as cell survival at 25 uM after 48 hrs by MTT assay; type: cell-based; conditions: read-out: Activity; method in brief: as §1
[11] = Induction of NQO1 activity in mouse Hepa-1c1c7 cells at 1 uM after 48 hrs relative to control
Hepa-1c1c7 [12] = experiment: Increase of Nrf2 protein level in mouse Hepa-1c1c7 cells at 10 uM for 6 hrs Western blotting relative to control; type: functional, cell-based
Method in brief: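 Hepa1c1c7 cells exposed to compound at 10 µM for 6 h, with MG132 (25 µM) as reference. Lysates made in digitonin/EDTA with protease inhibitors; 50 µg protein run on 15% SDS-PAGE, blotted to nitrocellulose and probed for Nrf2 with β-actin loading control. Bands quantified by densitometry against untreated control, 3 experiments, independent t-test.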

[13] = Upregulation of TrxR protein expression in mouse Hepa-1c1c7 cells at 10 uM after 24 hrs by Western blotting relative to control; type: functional, cell-based
Method in brief: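 Hepa1c1c7 cells exposed to compound at 10 µM for 24 h. Digitonin/EDTA lysates (50 µg protein) separated on 15% SDS-PAGE, blotted to nitrocellulose and probed with anti-TrxR antibody. Band intensity compared with untreated control; representative of 3 experiments.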

[14] = Transcriptional activation of Nrf2/ARE signaling pathway in mouse Hepa-1c1c7 cells assessed as increase in cellular GSH level at 10 uM after 24 hrs by Ellman's method; type: functional, cell-based
Method in brief: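 Hepa1c1c7 cells at 10⁶/plate grown 24 h, then given compound at 10 µM final for 24 h. Pellets extracted with 3% sulfosalicylic acid. Total GSH measured by DTNB recycling (0.6 mM DTNB, 0.2 mM NADPH, GSH reductase) as ΔA412 over 5 min against a GSH standard curve. Values normalized to Bradford protein from a parallel plate; mean ± SEM, n = 3.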

SMILES | fold change (FC) [2] | fold induction at 48 h, 10 µM (CYP1A1 [4]) | fold induction at 48 h, 25 µM (CYP1A1 [5]) | fold change (FC) [6] | viability at 48 h, 5 µM [1] [%] | viability at 48 h, 25 µM [10] [%] | also measured
O=C1Oc2ccc(O)cc2/C1=C/c1ccc(Cl)cc1 | 2.49 | 1.04 |  |  | 90 |  | 
O=C1/C(=C/c2ccc(Cl)cc2)Oc2cc(O)ccc21 [6-HYDROXY-4'-CHLORO AURONE] | 1.51 |  | 1.24 | 2.55 | 120 |  | 
O=c1cc(-c2ccccc2)oc2ccc3ccccc3c12 |  |  |  |  |  |  | Activity [7]: inactive
COc1cc(OC)c2c(c1)OC(Cc1ccccc1O)C2=O (stereo unspecified) | 1.55 |  |  |  | 102 |  | Activity (Hepa-1c1c7 [8]): inactive; Activity (Hepa-1c1c7 [9]): inactive
O=C1/C(=C/c2ccccc2F)Oc2cc(O)cc(O)c21 | 2.2 | 1 |  |  | 110 | 96 | 
COc1cc(/C=C2\Oc3cc(O)cc(O)c3C2=O)ccc1O | 1.53 |  | 1.06 | 2.54 | 97 | 98 | 
COc1cc(OC)c2c(c1)O/C(=C\c1ccccc1F)C2=O |  |  |  |  | 66 |  | fold change (FC) [11]: 2.6
O=C1/C(=C/c2ccccc2O)Oc2ccccc21 | 1.41 |  |  | 1.61 | 110 | 102 | Activity (Hepa-1c1c7 [8]): inactive; Activity (Hepa-1c1c7 [9]): inactive; fold induction at 48 h, 5 µM (CYP1A1 [3]): 1.4
O=C1/C(=C/c2ccccc2Cl)Oc2cc(O)cc(O)c21 | 2.64 | 1.18 |  |  | 101 |  | 
COc1ccccc1/C=C1\Oc2ccc(O)cc2C1=O | 3.1 |  | 1.68 |  | 97 | 95 | 
O=C1/C(=C/c2cccc(Cl)c2)Oc2ccc(O)cc21 | 4.68 | 2.95 |  |  | 101 |  | 
O=C1/C(=C/c2ccc(O)cc2)Oc2cc(O)cc(O)c21 | 1.23 |  | 1.05 | 1.95 | 105 | 98 | 
COc1cc(OC)c2c(c1)O/C(=C\c1ccc(F)cc1)C2=O |  |  |  |  | 93 |  | fold change (FC) [11]: 2.16
O=C1/C(=C/c2ccccc2O)Oc2cc(O)ccc21 | 1.45 |  | 1.07 | 2.11 | 113 | 102 | 
O=C1/C(=C/c2cccc(O)c2)Oc2cc(O)ccc21 | 1.64 |  | 1.08 | 2.92 | 112 | 106 | 
O=C1/C(=C/c2cccc(Cl)c2)Oc2cc(O)ccc21 | 2.85 | 1.05 |  |  | 111 | 98 | 
O=C1/C(=C/c2ccccc2O)Oc2ccc(O)cc21 | 2.65 | 2.01 |  |  | 99 | 104 | 
O=C1Oc2ccc(O)cc2/C1=C/c1ccccc1O | 2.43 | 1.12 |  |  | 115 |  | 

The next lines start with results.

fold change (FC) [2] | fold induction at 48 h, 10 µM (CYP1A1 [4]) | fold induction at 48 h, 25 µM (CYP1A1 [5]) | fold change (FC) [6] | SMILES | viability at 48 h, 5 µM [1] [%] | viability at 48 h, 25 µM [10] [%] | also measured
4.47 |  |  |  | COc1cc(OC)c2c(c1)O/C(=C\c1cccc(F)c1)C2=O | 89 |  | fold induction at 48 h, 5 µM (CYP1A1 [3]): 1.48
2.26 | 0.98 |  |  | COc1cc(OC)c2c(c1)O/C(=C\c1ccccn1)C2=O | 92 |  | 
3.98 |  |  |  | COc1cc(OC)c2c(c1)O/C(=C\c1cccc(Cl)c1)C2=O | 103 |  | fold induction at 48 h, 5 µM (CYP1A1 [3]): 1.18
1.79 |  | 1.03 | 3.57 | COc1cc(OC)c2c(c1)OC(=O)/C2=C\c1ccccc1OC | 118 | 107 | 
5.28 | 1.87 |  |  | COc1cc(OC)c2c(c1)O/C(=C\c1ccccc1O)C2=O | 102 |  | Activity (Hepa-1c1c7 [12]): Active; Activity (Hepa-1c1c7 [8]): Active; Activity [13]: Active; Activity [14]: Active
2.15 | 1.13 |  |  | COc1cccc(/C=C2\Oc3cc(O)cc(O)c3C2=O)c1 | 112 |  | 
5.6 |  |  |  | COc1cc(OC)c2c(c1)O/C(=C\c1ccccc1Cl)C2=O | 105 |  | fold induction at 48 h, 5 µM (CYP1A1 [3]): 1.55
1.43 |  | 1.04 | 2.1 | COc1cc(OC)c2c(c1)OC(=O)/C2=C\c1ccccc1 | 100 | 96 | 
1.82 |  | 1.73 | 4.5 | COc1cc(OC)c2c(c1)O/C(=C\c1ccncc1)C2=O | 101 | 110 | 
2.12 | 0.97 |  |  | COc1cc(OC)c2c(c1)OC(=O)/C2=C\c1ccccc1Cl | 90 |  | 
2.53 | 0.97 |  |  | COc1cc(OC)c2c(c1)O/C(=C\c1cccc(O)c1O)C2=O | 88 |  | 
1.2 |  | 1.16 | 2.07 | COc1cc(OC)c2c(c1)O/C(=C\c1cccc(O)c1)C2=O | 104 | 100 | 
